“And” between values parts separate entries of the source, which are not always exact repeats. Equal entries are not always repeated.
What was measured:
[1] = tested on: recurrent RB-positive glioblastoma; details: 22 patients; cited from earlier work
[2] = safety and tolerability in glioblastoma patients; details: human, in vivo
[3] = tested on: pS6; assay: longitudinal tissue analysis, pS6 immunohistochemistry; type: in vivo, human; details: 3 patients
Method in brief: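 Samples were from expansion-cohort patients (600 mg daily, 21 days on/7 off) re-resected at recurrence. Enhancing tumor was collected. Archival, Phase 0 surgical and post-treatment FFPE tissue was immunostained on an automated platform (anti-pS6 1:100). The software nuclear function quantified % positive cells.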

[4] = tested on: phosphorylation of FOXM1 (pFOXM1); assay: tumor pharmacodynamics, pFOXM1 immunohistochemistry; type: in vivo, human; details: P = 0.142, primarily at 8-hour postdose
Method in brief: (§1)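 Patients took 900 mg/d oral for 5 days, with resection 2, 8 or 24 h after the last dose. Surgical FFPE tissue and matched archival tissue from the initial resection were stained together on an automated platform, with positive and no-primary controls. Antibodies: pRB 1:400, pFOXM1 1:200, MIB-1 1:100, cleaved caspase-3 1:300. Nuclear % positive cells were compared by paired t-test on log values (two-sided 5%), also after normalising to the untreated historical-control median, overall and per arm.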

[5] = tested on: proliferative marker MIB-1; assay: tumor pharmacodynamics, MIB-1 immunohistochemistry; type: in vivo, human; details: vs archival tissue, P = 0.039
Method in brief: as §1

[6] = type: in vivo, human
[7] = tested on: apoptotic marker cleaved caspase-3; assay: tumor pharmacodynamics, cleaved caspase-3 immunohistochemistry; type: in vivo, human; details: P = 0.19
Method in brief: as §1

[8] = plasma pharmacokinetics in recurrent glioblastoma patients; type: in vivo, human
Method in brief: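 Patients took 900 mg oral daily. Blood was drawn before dosing and 0.5, 1, 2, 4, 6, 8 and 24 h after the fourth dose. Plasma was held at −80 °C. Totals were measured by validated LC-MS/MS, and unbound levels as total × fraction unbound (equilibrium dialysis). Noncompartmental analysis gave Cmax, Tmax, AUCτ and CL/F (dose/AUCτ), summarised as mean, median, range and coefficient of variation.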

[9] = tested on: phosphorylation of RB (pRB); assay: tumor pharmacodynamics, pRB immunohistochemistry; type: in vivo, human
Method in brief: as §1

[10] = tested on: recurrent glioblastoma; assay: pharmacokinetic/pharmacodynamic-guided expansion cohort, clinical response; type: in vivo, human
[11] = tested on: p4EBP1; assay: longitudinal tissue analysis, p4EBP1 immunohistochemistry; type: in vivo, human; details: 3 patients
[12] = tested on: CDK4/6; details: read-out: in vitro IC50 for inhibition of CDK4/6 kinase activity; cited from earlier work
[13] = 2 to 24 hours after fifth 900 mg dose
[14] = human, non-enhancing tumor region, oral, 900 mg

CC(=O)c1c(C)c2cnc(Nc3ccc(N4CCNCC4)cn3)nc2n(C2CCCC2)c1=O [Palbociclib]
clinical efficacy in terms of prolonging PFS [1]: limited clinical efficacy

CN(C)C(=O)c1cc2cnc(Nc3ccc(N4CCNCC4)cn3)nc2n1C1CCCC1 [ribociclib, Ribociclib]
maximum tolerated dose [2]: 900 mg daily | pS6 positive cells ([3]; matched Phase 0 samples): 21.3% | pS6 positive cells ([3]; post-treatment specimens): 36.7% | pFOXM1 levels after normalization with historical control samples [4]: downward trend | MIB-1 change after Phase 0 exposure [5]: significantly reduced | mean unbound concentration in enhancing tumor region [6, 13]: 2.152 µmol/kg and 2.152 ± 1.559 µmol/kg | mean unbound concentration in non-enhancing tumor region [6, 13]: 0.560 µmol/kg and 0.560 ± 0.364 µmol/kg | concentration at 2 h [6, 14]: 510 nM | concentration at 8 h [6, 14]: 600 nM | concentration at 24 h [6, 14]: 350 nM | cleaved caspase-3 change after Phase 0 exposure [7]: trended towards a concomitant increase | half-life ([8]; human, plasma, po, 900 mg): 13.5 h | coefficient variation in drug exposure (Cmax, Ctrough, AUC0-24h) ([8]; inter-individual, among 12 patients): about 50% | fluctuation of unbound plasma concentration, trough to peak ([8]; steady-state, 900 mg daily): 3.4 fold | unbound plasma concentration, mean peak level ([8]; steady-state, 900 mg daily): 440 nM | unbound plasma concentration, mean trough level ([8]; steady-state, 900 mg daily): 130 nM | patients with > 20% decrease in pRB levels ([9]; 9 of 12 Phase 0 patients, vs matched archival tissue): 75% | average decrease in pRB levels ([9]; 12 treated patients, 900 mg/d for 5 days): 50% | pRB positive cells ([9]; Phase 0 operation specimens, 3 re-resected patients): 7.4% | pRB positive cells ([9]; post-treatment (recurrence after monotherapy), 3 patients): 19.96% | Phase 0 responders based on pharmacokinetic and pharmacodynamic results ([10]; 6 of 8 patients with histologically evident recurrence): 75% | PFS6 ([10]; expansion cohort, 6 patients): 16.7% | median OS ([10]; expansion cohort, 6 patients): 7.8 months | median PFS ([10]; expansion cohort, 6 patients, 600 mg daily 21 days on/7 days off): 9.7 weeks | clinical efficacy of monotherapy ([10]; recurrent glioblastoma): limited clinical efficacy | p4EBP1 positive cells ([11]; matched Phase 0 samples): 2.8% | p4EBP1 positive cells ([11]; post-treatment specimens): 31.2% | IC50 [12]: 40 nM
